Data as given in ChEMBL document CHEMBL1932993, “Synthesis and cytotoxicity of O,O'-dialkyl {[2-(substituted phenoxy)acetamido](substituted phenyl)methyl}phosphonates” (Eur J Med Chem, 2012).

Legend:
[1] = tested on: KB; assay: Cytotoxicity against human KB cells after 72 hrs ny MTT assay; assay type: functional, cell-based
In short: (§1)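 Cells grown in RPMI 1640 with 10% fetal calf serum and seeded at 2 × 10^4/mL. They were held 12 h at 37 °C in 5% CO2, then exposed to compound for 3 days at 37 °C. MTT formazan was dissolved and absorbance read at 570 nm. IC50 is the concentration giving 50% growth inhibition versus untreated controls. At least 3 independent experiments.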

[2] = Cytotoxicity against human CNE2 cells after 72 hrs ny MTT assay; assay type: functional, cell-based; details: CNE-2, 72 h; in short: as §1

## COP(=O)(OC)C(NC(=O)COc1ccc(Cl)cc1Cl)c1ccccc1 (centres undefined)
[1]
  IC50: > 50 µM
[2]
  IC50: > 50 µM

## COP(=O)(OC)C(NC(=O)COc1ccc(Cl)cc1Cl)c1ccc(C)cc1 (centres undefined)
[1]
  IC50: > 50 µM
[2]
  IC50: > 50 µM

## COP(=O)(OC)C(NC(=O)COc1ccc(Cl)c(C)c1)c1ccc(C)cc1 (centres undefined)
[1]
  IC50: > 50 µM
[2]
  IC50: > 50 µM

## COc1ccc(C(NC(=O)COc2cccc(C)c2C)P(=O)(OC)OC)cc1 (centres undefined)
[1]
  IC50: > 50 µM
[2]
  IC50: > 50 µM

## COc1ccc(C(NC(=O)COc2ccc(Cl)cc2Cl)P(=O)(OC)OC)cc1 (centres undefined)
[1]
  IC50: > 50 µM
[2]
  IC50: > 50 µM

## CCOP(=O)(OCC)C(NC(=O)COc1ccc(Cl)cc1Cl)c1ccc(OC)cc1 (centres undefined)
[1]
  IC50: > 50 µM
[2]
  IC50: > 50 µM

## CCOP(=O)(OCC)C(NC(=O)COc1ccc(Cl)cc1)c1ccc(OC)cc1 (centres undefined)
[1]
  IC50: > 50 µM
[2]
  IC50: > 50 µM

## CCOP(=O)(OCC)C(NC(=O)COc1cccc(C(F)(F)F)c1)c1ccc(OC)cc1 (centres undefined)
[1]
  IC50: > 50 µM
[2]
  IC50: > 50 µM

## CCOP(=O)(OCC)C(NC(=O)COc1ccc([N+](=O)[O-])cc1)c1ccc(OC)cc1 (centres undefined)
[1]
  IC50: > 50 µM
[2]
  IC50: > 50 µM

## CCOP(=O)(OCC)C(NC(=O)COc1ccc(Cl)cc1C)c1ccc(OC)cc1 (centres undefined)
[1]
  IC50: > 50 µM
[2]
  IC50: > 50 µM

## CCCOP(=O)(OCCC)C(NC(=O)COc1ccc(Cl)cc1Cl)c1ccccc1 (centres undefined)
[1]
  IC50: 16 µM
[2]
  IC50: 26 µM

## CCCOP(=O)(OCCC)C(NC(=O)COc1ccc(Cl)cc1)c1ccccc1 (centres undefined)
[1]
  IC50: 23 µM
[2]
  IC50: 42.9 µM

## CCCOP(=O)(OCCC)C(NC(=O)COc1cccc(C(F)(F)F)c1)c1ccccc1 (centres undefined)
[1]
  IC50: 21.6 µM
[2]
  IC50: 41.8 µM

## CCCOP(=O)(OCCC)C(NC(=O)COc1ccc(Cl)cc1Cl)c1ccc(OC)cc1 (centres undefined)
[1]
  IC50: 17.4 µM
[2]
  IC50: 27.2 µM

## CCCOP(=O)(OCCC)C(NC(=O)COc1cccc(C(F)(F)F)c1)c1ccc(OC)cc1 (centres undefined)
[1]
  IC50: 19.8 µM
[2]
  IC50: 38.5 µM

## CCCCOP(=O)(OCCCC)C(NC(=O)COc1cccc(C)c1C)c1ccccc1 (centres undefined)
[1]
  IC50: 18.2 µM
[2]
  IC50: 25.1 µM

## CCCCOP(=O)(OCCCC)C(NC(=O)COc1ccccc1Cl)c1ccccc1 (centres undefined)
[1]
  IC50: 15.8 µM
[2]
  IC50: 11.4 µM

## CCCCOP(=O)(OCCCC)C(NC(=O)COc1ccc(Cl)cc1Cl)c1ccccc1 (centres undefined)
[1]
  IC50: 17.8 µM
[2]
  IC50: 13.8 µM

## CCCCOP(=O)(OCCCC)C(NC(=O)COc1ccc(Cl)cc1C)c1ccccc1 (centres undefined)
[1]
  IC50: 12.3 µM
[2]
  IC50: 19.9 µM

## CCCCOP(=O)(OCCCC)C(NC(=O)COc1ccc(Cl)c(C)c1)c1ccccc1 (centres undefined)
[1]
  IC50: 18.1 µM
[2]
  IC50: 43 µM

## CCCCOP(=O)(OCCCC)C(NC(=O)COc1cc(Cl)c(Cl)cc1Cl)c1ccccc1 (centres undefined)
[1]
  IC50: 15.9 µM
[2]
  IC50: > 50 µM

## CCCCOP(=O)(OCCCC)C(NC(=O)COc1ccc(OC)cc1)c1ccccc1 (centres undefined)
[1]
  IC50: 25.5 µM
[2]
  IC50: 41.2 µM

## CCCCOP(=O)(OCCCC)C(NC(=O)COc1ccc(F)cc1Cl)c1ccccc1 (centres undefined)
[1]
  IC50: 12.3 µM
[2]
  IC50: 13.1 µM

## CCCCOP(=O)(OCCCC)C(NC(=O)COc1cccc(C)c1C)c1ccc(OC)cc1 (centres undefined)
[1]
  IC50: 7.1 µM
[2]
  IC50: 20.7 µM

## CCCCOP(=O)(OCCCC)C(NC(=O)COc1ccccc1Cl)c1ccc(OC)cc1 (centres undefined)
[1]
  IC50: 14.5 µM
[2]
  IC50: 13.4 µM

## CCCCOP(=O)(OCCCC)C(NC(=O)COc1ccc(C(C)(C)C)cc1)c1ccc(OC)cc1 (centres undefined)
[1]
  IC50: 13.3 µM
[2]
  IC50: 31.1 µM

## O=c1[nH]cc(F)c(=O)[nH]1 [FLUOROURACIL]
[1]
  IC50: 9 µM
[2]
  IC50: 13.5 µM
